Converted amounts (≈) assume the structure as drawn.
Tests used:
Staphylococcus aureus [1] = assay: Antibacterial activity against Staphylococcus aureus ATCC 6538 after 20 hrs by microbroth dilution method; assay type: functional; conditions: ATCC 6538, 20 h
How it was run: (§1)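 MIC by broth microdilution in Mueller–Hinton broth. Strains were pre-grown 24h at 37 °C with shaking at 180 rpm. Inoculum was 5x10^5 CFU/ml, exposed 20 h at 37 °C to compound (0.001 – 5 mg/ml, DMSO solvent). MIC was the lowest concentration inhibiting observable growth. Tetracycline served as reference. Triplicate.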

Enterococcus faecalis = assay: Antibacterial activity against Enterococcus faecalis PCM 2673 after 20 hrs by microbroth dilution method; assay type: functional; conditions: PCM 2673, 20 h; how it was run: as §1
Pseudomonas aeruginosa = assay: Antibacterial activity against Pseudomonas aeruginosa PCM 2562 after 20 hrs by microbroth dilution method; assay type: functional; conditions: PCM 2562, 20 h; how it was run: as §1
Klebsiella pneumoniae = assay: Antibacterial activity against Klebsiella pneumoniae PCM1 after 20 hrs by microbroth dilution method; assay type: functional; conditions: PCM1, 20 h; how it was run: as §1
Escherichia coli = assay: Antibacterial activity against Escherichia coli ATCC 8739 after 20 hrs by microbroth dilution method; assay type: functional; conditions: ATCC 8739, 20 h; how it was run: as §1
Enterobacter cloacae = assay: Antibacterial activity against Enterobacter cloacae PCM 2569 after 20 hrs by microbroth dilution method; assay type: functional; conditions: PCM 2569, 20 h; how it was run: as §1
Proteus vulgaris = assay: Antibacterial activity against Proteus vulgaris PCM 2668 after 20 hrs by microbroth dilution method; assay type: functional; conditions: PCM 2668, 20 h; how it was run: as §1
Salmonella bongori = assay: Antibacterial activity against Salmonella bongori PCM 2552 after 20 hrs by microbroth dilution method; assay type: functional; conditions: PCM 2552, 20 h; how it was run: as §1
[2] = Hemolytic activity in human erythrocytes at 1 to 250 ug/mL incubated for 1 hr; assay type: ADME, cell-based, Erythrocyte; conditions: read-out: Activity
How it was run: (§2)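 Human blood was collected into citrate dextrose anticoagulant. Erythrocytes were spun at 500×g for 10 min at 4 °C, then washed in PBS (10 mM phosphate, pH 7.5; 150 mM NaCl) until the supernatant was clear, and resuspended at 2%. 450 µl of suspension was mixed with compound in 50 µl DMSO (1 - 250 µg/ml), incubated 1h at 37 °C, spun at 5000×g for 10 min, and supernatant A415 was read. Controls: tetracycline and chloramphenicol negative, Triton X-100 (1%) positive.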

Staphylococcus aureus [3] = assay: Antibacterial activity against Staphylococcus aureus MN8 assessed as reduction in CFU/ml by <3 logs after 24 hrs; assay type: functional; conditions: MN8, 24 h
Staphylococcus aureus [4] = assay: Antibacterial activity against Staphylococcus aureus CDC587 assessed as reduction in CFU/ml by <3 logs after 24 hrs; assay type: functional; conditions: CDC587, 24 h
Staphylococcus aureus [5] = assay: Antibacterial activity against Staphylococcus aureus MNPE assessed as reduction in CFU/ml by <3 logs after 24 hrs; assay type: functional
Staphylococcus aureus [6] = assay: Antibacterial activity against Staphylococcus aureus MW2 assessed as reduction in CFU/ml by <3 logs after 24 hrs; assay type: functional; conditions: MW2, 24 h
Staphylococcus aureus [7] = assay: Antibacterial activity against Staphylococcus aureus LAC assessed as reduction in CFU/ml by <3 logs after 24 hrs; assay type: functional
[8] = Hemolytic activity in human blood cells at 5 ug/mL after 48 hrs by photometric method; assay type: ADME, cell-based, Erythrocyte; conditions: read-out: Activity
[9] = Hemolytic activity in human erythrocytes at 60 ug/mL incubated for 1 hr; assay type: ADME, cell-based, Erythrocyte; conditions: read-out: Activity; how it was run: as §2

| Structure (SMILES) | MIC (Staphylococcus aureus [1]) | MIC (Enterococcus faecalis) | MIC (Pseudomonas aeruginosa) | MIC (Klebsiella pneumoniae) | MIC (Escherichia coli) | MIC (Enterobacter cloacae) | MIC (Proteus vulgaris) | MIC (Salmonella bongori) | hemolysis at 1 h [2] | MIC (Staphylococcus aureus [3]) | MIC (Staphylococcus aureus [4]) | MIC (Staphylococcus aureus [5]) | MIC (Staphylococcus aureus [6]) | MIC (Staphylococcus aureus [7]) | hemolysis at 48 h, 5 ug/mL [8] | hemolysis at 1 h, 60 ug/mL [9] |
| --- | --- | --- | --- | --- | --- | --- | --- | --- | --- | --- | --- | --- | --- | --- | --- | --- |
| CC(C)[C@H](NC1=CC(=O)c2ccccc2C1=O)C(=O)O | 500 µg/mL (≈ 1830 µM) | 500 µg/mL (≈ 1830 µM) | 500 µg/mL (≈ 1830 µM) | 500 µg/mL (≈ 1830 µM) | 500 µg/mL (≈ 1830 µM) | 500 µg/mL (≈ 1830 µM) | 500 µg/mL (≈ 1830 µM) | 500 µg/mL (≈ 1830 µM) |  |  |  |  |  |  |  |  |
| O=C1C=C(N[C@@H](C(=O)O)c2ccccc2)C(=O)c2ccccc21 | 250 µg/mL (≈ 814 µM) | 500 µg/mL (≈ 1630 µM) | 500 µg/mL (≈ 1630 µM) | 500 µg/mL (≈ 1630 µM) | 500 µg/mL (≈ 1630 µM) | 500 µg/mL (≈ 1630 µM) |  | 500 µg/mL (≈ 1630 µM) |  |  |  |  |  |  |  |  |
| COc1ccc(C2=CC(=O)c3ccccc3C2=O)c(OC)c1 | 15.6 µg/mL (≈ 53 µM) |  | 250 µg/mL (≈ 849 µM) | 250 µg/mL (≈ 849 µM) | 250 µg/mL (≈ 849 µM) | 250 µg/mL (≈ 849 µM) |  | 250 µg/mL (≈ 849 µM) | ≤ 2% |  |  |  |  |  |  |  |
| O=C1C=C(N[C@@H](Cc2c[nH]c3ccccc23)C(=O)O)C(=O)c2ccccc21 | 62.5 µg/mL (≈ 173 µM) | 500 µg/mL (≈ 1390 µM) | 500 µg/mL (≈ 1390 µM) | 500 µg/mL (≈ 1390 µM) | 500 µg/mL (≈ 1390 µM) | 500 µg/mL (≈ 1390 µM) | 500 µg/mL (≈ 1390 µM) | 500 µg/mL (≈ 1390 µM) |  |  |  |  |  |  |  |  |
| Cc1cc(C)c(C2=CC(=O)c3ccccc3C2=O)c(C)c1 | 15.6 µg/mL (≈ 56.5 µM) |  | 500 µg/mL (≈ 1810 µM) | 500 µg/mL (≈ 1810 µM) | 500 µg/mL (≈ 1810 µM) | 500 µg/mL (≈ 1810 µM) | 500 µg/mL (≈ 1810 µM) | 500 µg/mL (≈ 1810 µM) |  |  |  |  |  |  |  |  |
| O=C1C=C(c2ccccc2)C(=O)c2ccccc21 |  |  | 250 µg/mL (≈ 1070 µM) |  |  |  |  | 250 µg/mL (≈ 1070 µM) |  |  |  |  |  |  |  |  |
| COc1cc2ccc(C3=CC(=O)c4ccccc4C3=O)cc2cc1OC | 500 µg/mL (≈ 1450 µM) |  | 500 µg/mL (≈ 1450 µM) | 500 µg/mL (≈ 1450 µM) | 500 µg/mL (≈ 1450 µM) | 500 µg/mL (≈ 1450 µM) |  | 500 µg/mL (≈ 1450 µM) |  |  |  |  |  |  |  |  |
| COc1cc(OC)c(C2=CC(=O)c3ccccc3C2=O)c(OC)c1 | 250 µg/mL (≈ 771 µM) |  | 250 µg/mL (≈ 771 µM) | 250 µg/mL (≈ 771 µM) | 250 µg/mL (≈ 771 µM) | 250 µg/mL (≈ 771 µM) |  | 250 µg/mL (≈ 771 µM) |  |  |  |  |  |  |  |  |
| O=C1C=C(Nc2ccccc2)C(=O)c2ccccc21 | 62.5 µg/mL (≈ 251 µM) |  | 250 µg/mL (≈ 1000 µM) | 250 µg/mL (≈ 1000 µM) | 250 µg/mL (≈ 1000 µM) | 250 µg/mL (≈ 1000 µM) |  | 250 µg/mL (≈ 1000 µM) |  |  |  |  |  |  |  |  |
| COc1cc(NC(C)=O)ccc1C1=CC(=O)c2ccccc2C1=O | 15.6 µg/mL (≈ 48.5 µM) |  | 250 µg/mL (≈ 778 µM) | 250 µg/mL (≈ 778 µM) | 250 µg/mL (≈ 778 µM) | 250 µg/mL (≈ 778 µM) |  | 250 µg/mL (≈ 778 µM) | ≤ 2% |  |  |  |  |  |  |  |
| CN(C)[C@@H]1C(O)=C(C(N)=O)C(=O)[C@@]2(O)C(O)=C3C(=O)c4c(O)cccc4[C@@](C)(O)[C@H]3C[C@@H]12 [TETRACYCLINE] | 7.8 µg/mL (≈ 17.6 µM) | 31.2 µg/mL (≈ 70.2 µM) | 15.6 µg/mL (≈ 35.1 µM) | 15.6 µg/mL (≈ 35.1 µM) | 0.5 µg/mL (≈ 1.13 µM) | 7.8 µg/mL (≈ 17.6 µM) | 7.8 µg/mL (≈ 17.6 µM) | 3.9 µg/mL (≈ 8.78 µM) |  |  |  |  |  |  |  |  |
| Cc1ccc(C2=CC(=O)c3ccccc3C2=O)cc1C | 500 µg/mL (≈ 1910 µM) |  | 500 µg/mL (≈ 1910 µM) | 500 µg/mL (≈ 1910 µM) | 500 µg/mL (≈ 1910 µM) | 500 µg/mL (≈ 1910 µM) | 500 µg/mL (≈ 1910 µM) | 500 µg/mL (≈ 1910 µM) |  |  |  |  |  |  |  |  |
| O=C1C=CC(=O)c2ccccc21 [NAPHTHOQUINONE] | 31.2 µg/mL (≈ 197 µM) | 125 µg/mL (≈ 790 µM) | 125 µg/mL (≈ 790 µM) | 250 µg/mL (≈ 1580 µM) | 125 µg/mL (≈ 790 µM) | 250 µg/mL (≈ 1580 µM) |  | 125 µg/mL (≈ 790 µM) |  |  |  |  |  |  |  |  |
| O=C1C=C(N2CCC[C@H]2C(=O)O)C(=O)c2ccccc21 | 31.2 µg/mL (≈ 115 µM) | 250 µg/mL (≈ 922 µM) | 250 µg/mL (≈ 922 µM) | 250 µg/mL (≈ 922 µM) | 250 µg/mL (≈ 922 µM) | 250 µg/mL (≈ 922 µM) | 500 µg/mL (≈ 1840 µM) | 250 µg/mL (≈ 922 µM) |  |  |  |  |  |  |  |  |
| O=C1C=C(c2ccc(N(Cc3ccccc3)Cc3ccccc3)cc2)C(=O)c2ccccc21 | 250 µg/mL (≈ 582 µM) | 250 µg/mL (≈ 582 µM) | 250 µg/mL (≈ 582 µM) | 250 µg/mL (≈ 582 µM) | 250 µg/mL (≈ 582 µM) | 250 µg/mL (≈ 582 µM) |  | 250 µg/mL (≈ 582 µM) |  |  |  |  |  |  |  |  |
| O=C1C(c2ccccc2)=C(c2ccccc2)C(=O)c2ccccc21 | 62.5 µg/mL (≈ 201 µM) |  | 500 µg/mL (≈ 1610 µM) | 500 µg/mL (≈ 1610 µM) | 250 µg/mL (≈ 806 µM) | 500 µg/mL (≈ 1610 µM) | 500 µg/mL (≈ 1610 µM) | 500 µg/mL (≈ 1610 µM) |  |  |  |  |  |  |  |  |
| COC(=O)[C@H](C)NC1=CC(=O)c2ccccc2C1=O | 62.5 µg/mL (≈ 241 µM) | 250 µg/mL (≈ 964 µM) | 500 µg/mL (≈ 1930 µM) | 500 µg/mL (≈ 1930 µM) | 250 µg/mL (≈ 964 µM) | 500 µg/mL (≈ 1930 µM) | 500 µg/mL (≈ 1930 µM) | 500 µg/mL (≈ 1930 µM) |  |  |  |  |  |  |  |  |
| CN(C)c1ccc(C2=CC(=O)c3ccccc3C2=O)cc1 | 125 µg/mL (≈ 451 µM) |  | 250 µg/mL (≈ 901 µM) | 62.5 µg/mL (≈ 225 µM) | 125 µg/mL (≈ 451 µM) | 250 µg/mL (≈ 901 µM) | 250 µg/mL (≈ 901 µM) | 125 µg/mL (≈ 451 µM) |  |  |  |  |  |  |  |  |
| COc1cc(N(C)C)ccc1C1=CC(=O)c2ccccc2C1=O | 7.8 µg/mL (≈ 25.4 µM) |  | 250 µg/mL (≈ 813 µM) | 250 µg/mL (≈ 813 µM) | 250 µg/mL (≈ 813 µM) | 250 µg/mL (≈ 813 µM) |  | 250 µg/mL (≈ 813 µM) |  |  |  |  |  |  |  |  |
| CC1=CC(=O)c2ccccc2C1=O [MENADIONE] |  |  |  |  |  |  |  |  |  | 3 µg/mL (≈ 17.4 µM) | 3 µg/mL (≈ 17.4 µM) | 3 µg/mL (≈ 17.4 µM) | 3 µg/mL (≈ 17.4 µM) | 3 µg/mL (≈ 17.4 µM) | 3.5% |  |
| Cc1cc(N(C)C)ccc1C1=CC(=O)c2ccccc2C1=O | 7.8 µg/mL (≈ 26.8 µM) |  | 250 µg/mL (≈ 858 µM) | 250 µg/mL (≈ 858 µM) | 250 µg/mL (≈ 858 µM) | 250 µg/mL (≈ 858 µM) |  | 250 µg/mL (≈ 858 µM) | ≤ 2% |  |  |  |  |  |  | 2% |
